NPY Y2 blocker: antagonists of human neuropeptide Y receptor Y2. NPY-Y2 expressing cells, antagonist mode. 140,000 compounds, 0.99% hits. inhibition, % at 2.7 µM. P49146; in the data active = inhibition above about 17%;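 note: 0% = vehicle with agonist challenge and 100% = reference antagonist with challenge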
WT yeast gro inh: growth inhibition of WT yeast, mitochondrial fusion screen | mitochondrial fusion phenotypic screen, WT strain | inhibition, % at 10 µM | 190,000 compounds, 2.1% hits; in the data active = inhibition above about 58%; tested in S. cerevisiae
NPY-Y2 PAM-ag: human NPY-Y2 potentiation or agonism, primary screen. cells expressing NPY-Y2, potentiator/agonist read-out. activation, % at 3.6 µM. 220,000 compounds, 0.45% hits. AID 1359; in the data active = activation above about 27%;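 note: cells stimulated with NPY near EC25 plus isoproterenol at EC100; 0% = vehicle plus submaximal agonist and 100% = vehicle plus saturating agonist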
RAM network inh: blocks the yeast RAM network; S. cerevisiae dse1pr::URA3 reporter, 5-FOA growth OD615, 2 d; analog-sensitive cbk1-as2 kinase mutant strain; inhibition, % at 50 µM; 190,000 compounds, 1.8% hits; AID 868;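 active = inhibition above a set limit, 3 SD over mean compound inhibition, cut at about 8.4% in these data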;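 note: 0% = DMSO-only wells with no growth and 100% = 10 µM 1-NA-PP1 full growth; inhibition rescues growth on 5-FOA so higher OD means more RAM inhibition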
NPY Y1 blocker: NPY-Y1 (human) receptor antagonism. P25929. HEK293-CNG Y1 cells, membrane potential fluorescence; NPY at EC95, then isoproterenol. inhibition, % at 3.6 µM. 200,000 compounds, 1% hits;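 active = inhibition above the campaign mean inhibition of all tested compounds plus 3 SD, cut at about 20% in these data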;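 note: 0% = DMSO wells given NPY plus isoproterenol and 100% = isoproterenol alone without NPY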
Target sequence (P25929 whole entry, looked up): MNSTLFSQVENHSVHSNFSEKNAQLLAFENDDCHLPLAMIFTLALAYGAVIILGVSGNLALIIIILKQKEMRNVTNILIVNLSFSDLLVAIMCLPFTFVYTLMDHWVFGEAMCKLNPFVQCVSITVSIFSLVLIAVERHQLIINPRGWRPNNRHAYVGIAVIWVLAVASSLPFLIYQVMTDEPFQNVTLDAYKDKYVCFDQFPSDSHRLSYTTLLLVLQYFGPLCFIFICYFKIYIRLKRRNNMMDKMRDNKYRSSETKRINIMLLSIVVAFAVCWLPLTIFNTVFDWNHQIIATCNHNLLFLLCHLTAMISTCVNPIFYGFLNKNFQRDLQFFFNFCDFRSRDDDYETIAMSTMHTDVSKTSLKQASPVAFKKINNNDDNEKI
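Material: HEK293 cells with Y1 receptor plus CNG channel; times: compound incubation 1 h at room temperature, readout 45 min post-stimulation; signal: fluorescence, membrane potential probe; read-out basis: fluorescence ratio normalized to % inhibition between controls; benchmarks: full-block control isoproterenol-only wells, zero-block control NPY plus isoproterenol wells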
NPY1 pot ag: potentiators or agonists of human neuropeptide Y receptor Y1. 220,000 compounds, 0.37% hits. P25929. activation, % at 3.6 µM. NPY-Y1 expressing cells, potentiator/agonist activation. AID 1304; in the data active = activation above about 33%, passing the limit was not always enough;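 note: cells stimulated with NPY at EC10 then isoproterenol at EC100; 0% = low agonist plus stimulus and 100% = saturating agonist plus stimulus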
An asterisk follows results filed as active; x = no result given. Compounds with a hit are over-represented: about 4.9% of the library has one in this group of screens.

SMILES	NPY Y2 blocker	WT yeast gro inh	NPY-Y2 PAM-ag	RAM network inh	NPY Y1 blocker	NPY1 pot ag
c1ccc2cc(CSCc3nc4ccccc4[nH]3)ccc2c1	2.8	74.4*	-2.5	2.6	-2.1	-13.1
CCCCN(CC(=O)Nc1c(C)cccc1CC)C(=O)SCC	30.7*	-1.1	-12.9	0.8	21.5*	-16.5
C=CCCCCCCCCc1nc(=S)[nH][nH]1	4.5	74.8*	-22.9	1.4	13.6	-42.8
Cc1ccc(S(=O)(=O)N(Cc2ccc(Cl)cc2)c2ccccc2C(=O)NCc2ccco2)cc1	32.2*	43.0	-11.6	8.9*	29.2*	-109.5
COCCNC(=O)c1cccc(C)c1[N+](=O)[O-]	0.7	4.3	8.0	2.4	0.1	-5.2
CCOc1ccccc1OCC(=O)Nc1nc2ccccc2[nH]1	x	4.8	-11.1	0.8	-1.1	-4.4
Cc1nc2c(cnn2-c2ccccc2Cl)c(=O)n1-c1ccc(C(C)C)cc1	0.2	-11.7	8.8	0.2	3.5	39.5
O=C1CC(Sc2cccs2)C(=O)N1c1ccccc1 (configuration not stated)	x	x	-4.9	x	x	14.2
O=C(CN1CCN(S(=O)(=O)c2ccc(Br)cc2)CC1)N/N=C/c1ccc(Cl)c([N+](=O)[O-])c1	-1.3	30.1	3.9	2.2	-5.4	-3.3
CCN(CC)CCC(=O)NC(C)(C)Cc1ccc(O)cc1	1.6	-8.5	-4.3	1.2	0.8	36.9*
Cc1ccc(S(=O)(=O)N(Cc2ccc(F)cc2)Cc2ccco2)cc1	7.4	-8.2	-11.5	1.7	1.3	-14.6
Cc1ccc(S(=O)(=O)N2CCN(C(=O)CN3CCOCC3)C2C(C)C)cc1 (configuration not stated)	0.8	-8.1	0.2	0.6	-5.8	23.8
Cc1ccccc1N1CCN(CCCN2C(=O)CC(=C(c3ccccc3)c3ccccc3)C2=O)CC1	4.3	26.6	99.1*	0.9	-19.3	105.3*
O=[N+]([O-])c1cccc(/C=N/Nc2nc(NCc3ccccc3)nc(N3CCOCC3)n2)c1	-1.6	-2.2	-2.3	2.9	-1.5	-12.3
CCOC(=O)C1=C(O)/C(=C/c2ccc(OCC(=O)O)c(OCC)c2)SC1=Nc1ccccc1	x	-2.7	-15.6	10.3*	-2.2	-6.8
CCOC(=O)C(=O)NNc1ccc(C)cc1	1.1	61.7*	7.0	0.6	6.4	7.0
CCN(CCCNS(=O)(=O)c1ccc2c(c1)oc(=O)n2C)c1cccc(C)c1	2.0	6.3	-0.6	2.2	4.2	-0.2
CCOC(=O)CSc1nc2ccc(NC(=O)CSc3nnnn3Cc3ccccc3)cc2s1	-3.1	12.4	98.9*	9.5*	-14.1	103.8*
O=C(COc1ccc(Cl)cc1Cl)Nc1ccc(Cl)cn1	10.0	8.8	-20.8	5.1	4.6	-35.4
CCN(C(=O)CC(C)C)c1nnc(Cn2nnc3ccccc32)s1	x	-15.4	-4.2	1.1	-4.5	-4.6
CC(C)CN1CCN(Cc2cc(F)ccc2-n2cccn2)CC1CCO (configuration not stated)	x	-3.3	-2.8	2.5	21.6*	-11.0
O=C(Cc1csc(N2CCOCC2)n1)N/N=C/c1ccccc1C(=O)O	x	x	-1.8	x	x	9.1
CC1CCc2c(sc(NC(=O)c3ccc(Cn4cc([N+](=O)[O-])cn4)o3)c2C#N)C1 (configuration not stated)	-2.2	46.3	2.5	3.3	-0.5	-6.8
CCOC(=O)c1cnc(-c2ccccc2)nc1-c1ccccc1	x	64.5*	-3.6	0.7	5.3	-3.4
C/C(=N\NC(N)=S)C1C2C3CC4C5CC(C42)C1C53 (configuration not stated)	x	66.2*	18.7	-0.5	-1.7	22.5
SMILES	NPY Y2 blocker	WT yeast gro inh	NPY-Y2 PAM-ag	RAM network inh	NPY Y1 blocker	NPY1 pot ag
Cn1c(SCc2nc(-c3ccc(Cl)cc3)no2)nnc1-c1ccccc1	10.6	9.6	-16.6	2.2	10.9	-24.1
CCOC(=O)c1c(-c2ccc(C)o2)csc1NC(=O)CN1CCCCC1	x	83.3*	-22.4	-0.2	10.2	-31.8
S=C(NCc1cccnc1)Nc1ccc(Cl)c(Cl)c1	-0.7	3.7	16.4	0.1	-5.1	25.4
Cc1ccc(S(=O)(=O)N2CCC(=O)N(C(COCc3ccc(C(F)(F)F)cc3)Cc3ccccc3)CC2)cc1 (configuration not stated)	9.9	11.2	11.1	10.0*	7.4	19.4
CCN(CC)CCN(C)c1ccc(N2C(=O)C3CC=CCC3C2=O)cc1[N+](=O)[O-] (configuration not stated)	x	-5.0	8.2	2.3	-3.1	6.6
COC(=O)c1ccc(Oc2cc(C)nc(-n3nc(C)cc3C)n2)cc1	10.0	70.3*	-3.5	-0.4	3.3	-6.3
CCN(CC)C(=S)NC(=O)Cc1ccccc1	x	-4.3	12.6	3.3	4.6	9.3
O=C1/C(=C/c2cccc3ccccc23)CCCc2ccccc21	2.2	62.8*	-2.1	4.7	6.7	-29.4
CCCC(=O)N1CCN(c2ccc(NC(=O)c3ccc([N+](=O)[O-])o3)cc2Cl)CC1	x	85.6*	-4.1	-2.6	3.6	-19.8
CCCCOc1ccc(C(=O)Nc2ccc(C)cc2[N+](=O)[O-])cc1	6.5	1.3	-1.8	9.1*	-1.1	-32.8
Cc1sc2nc(C3CCCCC3)nc(SCC(=O)N3CC(=O)Nc4ccccc43)c2c1C	2.6	2.5	-12.9	8.5*	-0.2	9.2
O=C(O)c1ccccc1NSc1ccccc1[N+](=O)[O-]	x	6.5	-24.1	4.7	16.1	-36.4
COc1ccc(C(O)c2coc3ccc(O)c(CN(C)C)c23)cc1 (configuration not stated)	3.2	14.2	100.4*	2.7	-21.4	106.6*
CCc1ccc(OCCNC(=O)c2cc(SC)ccc2Cl)cc1	5.5	17.2	1.3	2.3	0.9	-42.1
CCCOC(=O)c1cccc(NC(=O)COc2ccc([N+](=O)[O-])cc2)c1	0.7	2.3	11.5	10.0*	0.6	-25.9
Cc1ccccc1-c1nc(CN2CCSCC2)c(C)o1	x	-6.0	-0.8	-0.9	1.7	6.9
